# Experimental data published in ChEMBL document CHEMBL1157387, “Antitussive stemoninine alkaloids from the roots of Stemona tuberosa” (2008).
# Columns and labels:
# Assay type in all cases: functional
# [1] = system: Cavia porcellus; assay: Antitussive activity in guinea pig assessed as inhibition of citric acid-induced coughing at 0.25 umol, intracerebroventricularly administered as single dose after 3 mins relative to control
# Method in brief: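 Unrestrained conscious Dunkin-Hartley guinea pigs with a 22-gauge guide cannula in the lateral ventricle, placed stereotaxically under anaesthesia, recovered 4 days. Single icv dose in 10 µL of Tween 80/saline (5:95). 3 min later, 8-min 0.5 M citric acid aerosol (0.5 mL/min) in an airtight chamber. Cough sounds recorded and episodes counted. % inhibition vs vehicle group; one-way ANOVA with Bonferroni tests.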
# [2] = system: Cavia porcellus; assay: Antitussive activity in guinea pig assessed as inhibition of citric acid-induced coughing at 0.26 mmol/kg, ip administered as single dose after 30 mins; conditions: 0.5 h
# Method in brief: (§1)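 Unrestrained conscious Dunkin-Hartley guinea pigs, randomised, given a single ip dose in DMSO. 30 min later, 8-min 0.5 M citric acid aerosol (0.5 mL/min) in an airtight chamber. Cough sounds recorded and episodes counted. % inhibition vs vehicle group (n = 4-8); one-way ANOVA with Bonferroni tests.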
# [3] = system: Cavia porcellus; assay: Antitussive activity in guinea pig assessed as inhibition of citric acid-induced coughing at 0.26 mmol/kg, po administered as single dose after 30 mins; parameters: scale not given: the % may be the effect or the level left
# Method in brief: (§2)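 Unrestrained conscious Dunkin-Hartley guinea pigs, randomised, given a single oral dose of 100 mg/kg in Tween 80/saline (5:95). 30 min later, 8-min 0.5 M citric acid aerosol (0.5 mL/min) in an airtight chamber. Cough episodes counted from recorded sounds. % inhibition vs vehicle group (n = 4-8); ANOVA with Bonferroni tests.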
# [4] = system: Cavia porcellus; assay: Antitussive activity in guinea pig assessed as inhibition of citric acid-induced coughing at 0.33 mmol/kg, ip administered as single dose after 30 mins; conditions: 0.5 h; method in brief: as §1
# [5] = system: Cavia porcellus; assay: Antitussive activity in guinea pig assessed as inhibition of citric acid-induced coughing at 0.33 mmol/kg, po administered as single dose after 30 mins; parameters: scale not given: the % may be the effect or the level left; method in brief: as §2
SMILES,inhibition (INH) [1] [%],inhibition in vivo at 260 µmol/kg [2] [%],Activity [3] [%],inhibition in vivo at 330 µmol/kg [4] [%],Activity [5] [%]
CC[C@H]1[C@H]2[C@@H](CCCN3C([C@@H]4C[C@H](C)C(=O)O4)=CC(=O)[C@@]23OC)O[C@]12C=C(C)C(=O)O2,10,–,–,–,–
CC[C@H]1[C@H]2[C@@H](CCCN3C([C@@H]4C[C@H](C)C(=O)O4)=CC(=O)[C@@]23O)O[C@]12C=C(C)C(=O)O2 [STEMOENONINE],10,–,–,–,–
CC[C@H]1[C@H]2[C@@H](CCCN3[C@H]2CC[C@H]3[C@@H]2C[C@H](C)C(=O)O2)O[C@]12C=C(C)C(=O)O2 [STEMONININE],10,90,70,–,–
CC[C@H]1[C@H]2[C@@H](CCCN3C(=O)CC[C@@H]23)O[C@]12C=C(C)C(=O)O2 [STEMONINOAMIDE],10,–,–,90,70
